Data on 23 compounds can be found in ChEMBL document CHEMBL1141656, “N-{[(6-substituted-1,3-benzothiazole-2-yl)amino]carbonothioyl}-2/4-substituted benzamides: synthesis and pharmacological evaluation” (Eur J Med Chem, 2008).

Data set [1] is filed under the species Mus musculus. In words: Neurotoxicity in CF1 albino mouse after 0.5 hrs by rotarod test. The data set is classed as toxicity, organism-based. The note with it: in vivo.
Data set [2] concerns Rattus norvegicus. In words: Antidepressant activity in Wistar rat assessed as mean average immobility time during 5 mins of test period at 30 mg/kg, po after 30 mins by forced-swimming test. The data set is classed as functional.
Data set [3] has as its system Rattus norvegicus. In words: Hepatotoxicity in Sprague-Dawley rat assessed as total protein level per 100 ml of blood at 30 mg/kg, po after 15 days. The format is toxicity, organism-based. Also on record: dose 30 mg/kg, route oral. The following applies: in vivo, 360 h. The essentials: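 Rats given 30 mg/kg/day p.o. in methylcellulose for two weeks, then anesthetized with ether. Blood was collected from the liver. SGOT, SGPT, alkaline phosphatase, total protein and albumin were measured by reported methods.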

The subject of data set [4] is Mus musculus. In words: Anticonvulsant activity in ip dosed CF1 albino mouse assessed as minimum effective dose after 4 hrs by scPTZ test. The format is functional. The method, boiled down: (§1)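 Mice dosed i.p. at 30, 100 and 300 mg/kg in 1% Tween 80 or 0.5% methylcellulose–water, then challenged 0.5 and 4 h later. PTZ in 0.9% NaCl was injected s.c. at the posterior midline. Mice were watched for 30 min. Protection meant no clonic spasm lasting at least 5 s. Value is the minimum dose active in half or more of the mice.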

The species entered for data set [5] is Mus musculus. As to the kind of experiment: Neurotoxicity in CF1 albino mouse after 4 hrs by rotarod test. The data set is classed as toxicity, organism-based. The note with it: in vivo. On the technique in general: In the rotarod test animals must keep their balance on a rotating rod.
Data set [6] relates to Mus musculus. In words: Anticonvulsant activity in ip dosed CF1 albino mouse assessed as minimum effective dose after 0.5 hrs by MES screen test. The format is functional. The essentials:
(§2)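 Mice given test compounds i.p. at 30, 100 and 300 mg/kg (one to four mice per dose), suspended in 1% Tween 80 or 0.5% methylcellulose–water. Maximal electroshock seizure test, read at 0.5 and 4 h after dosing. Value is the lowest dose protecting half or more of the mice.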

Data set [7] deals with Mus musculus. In words: Anticonvulsant activity in ip dosed CF1 albino mouse assessed as minimum effective dose after 0.5 hrs by scPTZ test. The data set is classed as functional. The method, boiled down: as §1
For data set [8], the species on record is Rattus norvegicus. As to the kind of experiment: Hepatotoxicity in Sprague-Dawley rat assessed as presence of normal hepatic parenchyma with portal triad and central vein by histopathological study. The data set is classed as toxicity, organism-based. The note with it: in vivo. The essentials: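 Rats were dosed chronically and sacrificed under light ether anesthesia 24 h after the last dose. Livers were removed, washed in normal saline and embedded in paraffin. Sections 5–6 thick were cut, stained with haematoxylin and eosin, and examined microscopically.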

In data set [9] the test system is Mus musculus. In words: Anticonvulsant activity in ip dosed CF1 albino mouse assessed as minimum effective dose after 4 hrs by MES screen test. The format is functional. The essentials: as §2

In the case of `O=C(NC(=S)Nc1nc2ccc(F)cc2s1)c1ccccc1`, the Activity result in the data set listed under Mus musculus [1] is “Not Active”; in the data set with Rattus norvegicus [2] it was 24 s; in the data set with Rattus norvegicus [3], 1.8 g; with Mus musculus [4], 100 mg/kg; in the data set filed under Mus musculus [5], “Not Active”; in the data set on Mus musculus [6] it was 30 mg/kg. The results for the Activity in the data set with Mus musculus [7], in the data set filed under Rattus norvegicus [8] and in the data set on Mus musculus [9] were 30 mg/kg, “Non-toxic” and 30 mg/kg, respectively.
In the case of `COc1ccc(C(=O)NC(=S)Nc2nc3ccc(Cl)cc3s2)cc1`, the Activity result in the data set filed under Mus musculus [1] was “Not Active”; in the data set on Rattus norvegicus [2], 34.2 s; in the data set on Rattus norvegicus [3] it was 1.79 g; in the data set on Mus musculus [4], 100 mg/kg; in the data set listed under Mus musculus [5], “Not Active”; with Mus musculus [6] it was 30 mg/kg. Besides, the values for the Activity in the data set on Mus musculus [7], in the data set filed under Rattus norvegicus [8] and in the data set on Mus musculus [9] were 30 mg/kg, “Non-toxic” and 30 mg/kg, respectively.
With `O=C(NC(=S)Nc1nc2ccc(Cl)cc2s1)c1ccccc1`, the Activity in the data set with Rattus norvegicus [2] is 29 s; with Mus musculus [4], 300 mg/kg; in the data set on Mus musculus [6], 300 mg/kg; in the data set with Mus musculus [7], 100 mg/kg; in the data set listed under Rattus norvegicus [8], “Non-toxic”; in the data set with Mus musculus [9], 300 mg/kg.
Consider `Cc1ccc2nc(NC(=S)NC(=O)c3ccccc3)sc2c1`, for which the Activity with Rattus norvegicus [2] is 29 s; in the data set on Mus musculus [4], 300 mg/kg; with Mus musculus [6], 300 mg/kg; in the data set with Mus musculus [7], 300 mg/kg; in the data set filed under Rattus norvegicus [8] it was “Non-toxic”; in the data set with Mus musculus [9], 300 mg/kg.
In the case of `O=C(NC(=S)Nc1nc2ccc(Br)cc2s1)c1ccccc1Cl`, the Activity in the data set on Rattus norvegicus [2] is 22.6 s; with Mus musculus [4], 300 mg/kg; in the data set on Mus musculus [6], 300 mg/kg; with Mus musculus [7], 300 mg/kg; in the data set filed under Rattus norvegicus [8], “Non-toxic”; with Mus musculus [9], 300 mg/kg.
`COc1ccc(C(=O)NC(=S)Nc2nc3ccc([N+](=O)[O-])cc3s2)cc1`: the Activity in the data set on Rattus norvegicus [2] was 27.8 s; in the data set filed under Rattus norvegicus [8], “Non-toxic”.
Consider `COc1ccc(C(=O)NC(=S)Nc2nc3ccc(C)cc3s2)cc1`, for which the Activity in the data set with Rattus norvegicus [2] is 10.2 s; in the data set with Mus musculus [6], 300 mg/kg; in the data set filed under Rattus norvegicus [8], “Non-toxic”; in the data set on Mus musculus [9], 300 mg/kg.
For the compound `O=C(NC(=S)Nc1nc2ccc(F)cc2s1)c1ccccc1Cl`, the Activity result in the data set listed under Mus musculus [1] was “Not Active”; in the data set on Rattus norvegicus [2], 25 s; in the data set with Rattus norvegicus [3], 1.83 g; in the data set with Mus musculus [4], 300 mg/kg; in the data set filed under Mus musculus [5], “Not Active”; in the data set on Mus musculus [6] it was 30 mg/kg. Moreover, the Activity in the data set on Mus musculus [7] was 100 mg/kg; in the data set listed under Rattus norvegicus [8], “Non-toxic”; in the data set with Mus musculus [9], 100 mg/kg.
Turning to `O=C(NC(=S)Nc1nc2ccc(F)cc2s1)c1ccc(Cl)cc1`, the Activity in the data set with Rattus norvegicus [2] was 24.6 s; in the data set on Mus musculus [6] it was 100 mg/kg; in the data set listed under Rattus norvegicus [8], “Non-toxic”; with Mus musculus [9], 300 mg/kg.
In the case of `Cc1ccc2nc(NC(=S)NC(=O)c3ccccc3Cl)sc2c1`, the Activity result in the data set filed under Mus musculus [1] was “Not Active”; in the data set with Rattus norvegicus [2], 40.4 s; with Rattus norvegicus [3], 1.71 g; with Mus musculus [4], 30 mg/kg; in the data set filed under Mus musculus [5] it was “Not Active”; in the data set on Mus musculus [6] it was 30 mg/kg. The Activity in the data set on Mus musculus [7] is 30 mg/kg; in the data set filed under Rattus norvegicus [8] it was “Non-toxic”; in the data set with Mus musculus [9], 30 mg/kg.
For `O=C(NC(=S)Nc1nc2ccc(Cl)cc2s1)c1ccc(Cl)cc1`, the Activity result is “Not Active” in the data set filed under Mus musculus [1]; 20.2 s in the data set on Rattus norvegicus [2]; 1.9 g with Rattus norvegicus [3]; 300 mg/kg in the data set on Mus musculus [4]; “Not Active” in the data set filed under Mus musculus [5]; 30 mg/kg in the data set on Mus musculus [6]. The results for the Activity in the data set on Mus musculus [7], in the data set filed under Rattus norvegicus [8] and in the data set on Mus musculus [9] were 100 mg/kg, “Non-toxic” and 100 mg/kg, respectively.
Consider `Cc1ccc2nc(NC(=S)NC(=O)c3ccc(Cl)cc3)sc2c1`, for which the Activity entry in the data set filed under Mus musculus [1] is “Not Active”; in the data set with Rattus norvegicus [2], 30 s; in the data set with Rattus norvegicus [3], 1.88 g; with Mus musculus [4] it was 100 mg/kg; in the data set listed under Mus musculus [5], “Not Active”; in the data set with Mus musculus [6], 30 mg/kg. The Activity with Mus musculus [7] is 100 mg/kg; in the data set filed under Rattus norvegicus [8] it was “Non-toxic”; in the data set with Mus musculus [9], 100 mg/kg.
In the case of `COc1ccc(C(=O)NC(=S)Nc2nc3ccc(OC)cc3s2)cc1`, the Activity is 16.8 s in the data set with Rattus norvegicus [2]; 300 mg/kg in the data set on Mus musculus [4]; 300 mg/kg with Mus musculus [6]; 300 mg/kg with Mus musculus [7]; “Non-toxic” in the data set filed under Rattus norvegicus [8]; 300 mg/kg in the data set on Mus musculus [9].
Turning to `O=C(NC(=S)Nc1nc2ccc(Cl)cc2s1)c1ccccc1Cl`, the Activity was 32.6 s in the data set with Rattus norvegicus [2]; 300 mg/kg in the data set on Mus musculus [4]; 300 mg/kg in the data set with Mus musculus [6]; 300 mg/kg with Mus musculus [7]; “Non-toxic” in the data set listed under Rattus norvegicus [8]; 300 mg/kg with Mus musculus [9].
Regarding `COc1ccc2nc(NC(=S)NC(=O)c3ccccc3)sc2c1`, the Activity was 19.8 s with Rattus norvegicus [2]; 300 mg/kg in the data set on Mus musculus [4]; 100 mg/kg in the data set on Mus musculus [6]; 300 mg/kg in the data set with Mus musculus [7]; “Non-toxic” in the data set filed under Rattus norvegicus [8]; 100 mg/kg in the data set with Mus musculus [9].
In the case of `O=C(NC(=S)Nc1nc2ccc(Br)cc2s1)c1ccc(Cl)cc1`, the Activity is 38 s with Rattus norvegicus [2]; 300 mg/kg in the data set on Mus musculus [4]; 100 mg/kg in the data set with Mus musculus [6]; 300 mg/kg in the data set with Mus musculus [7]; “Non-toxic” in the data set listed under Rattus norvegicus [8]; 100 mg/kg with Mus musculus [9].
On to `COc1ccc(C(=O)NC(=S)Nc2nc3ccc(F)cc3s2)cc1`, for which the Activity in the data set on Rattus norvegicus [2] was 31.2 s; in the data set listed under Rattus norvegicus [8], “Non-toxic”.
Regarding `COc1ccc2nc(NC(=S)NC(=O)c3ccccc3Cl)sc2c1`, the Activity result in the data set filed under Mus musculus [1] was “Not Active”; in the data set on Rattus norvegicus [2], 42.6 s; in the data set on Rattus norvegicus [3], 1.98 g; in the data set on Mus musculus [4], 100 mg/kg; in the data set filed under Mus musculus [5], “Not Active”; in the data set with Mus musculus [6] it was 30 mg/kg. Also, the Activity with Mus musculus [7] is 100 mg/kg; in the data set listed under Rattus norvegicus [8] it was “Non-toxic”; in the data set on Mus musculus [9], 100 mg/kg.
In the case of `COc1ccc2nc(NC(=S)NC(=O)c3ccc(Cl)cc3)sc2c1`, the Activity in the data set with Rattus norvegicus [2] is 43 s; with Mus musculus [4], 300 mg/kg; in the data set with Mus musculus [6] it was 300 mg/kg; with Mus musculus [7], 300 mg/kg; in the data set listed under Rattus norvegicus [8] it was “Non-toxic”; in the data set with Mus musculus [9] it was 300 mg/kg.
Consider `O=C(NC(=S)Nc1nc2ccc([N+](=O)[O-])cc2s1)c1ccccc1`, for which the Activity was 14.8 s with Rattus norvegicus [2]; 300 mg/kg in the data set on Mus musculus [4]; 300 mg/kg with Mus musculus [6]; 300 mg/kg in the data set with Mus musculus [7]; “Non-toxic” in the data set filed under Rattus norvegicus [8]; 300 mg/kg in the data set with Mus musculus [9].
In the case of `NC(=O)N1c2ccccc2C=Cc2ccccc21` [CARBAMAZEPINE], the Activity entry is “Not Active” in the data set filed under Mus musculus [1]; 100 mg/kg with Mus musculus [4]; “Not Active” in the data set listed under Mus musculus [5]; 30 mg/kg in the data set on Mus musculus [6]; 100 mg/kg with Mus musculus [7]; “Non-toxic” in the data set filed under Rattus norvegicus [8]. Further, the Activity in the data set on Mus musculus [9] turned out to be 100 mg/kg.
On to `CNCCC(Oc1ccc(C(F)(F)F)cc1)c1ccccc1` (stereo not drawn) [FLUOXETINE], for which the Activity in the data set on Mus musculus [6] was 29.6 mg/kg; with Mus musculus [9], 14.2 mg/kg.
For `O=C1NC(=O)C(c2ccccc2)(c2ccccc2)N1` [PHENYTOIN], the Activity entry in the data set listed under Mus musculus [1] is “Not Active”; in the data set filed under Mus musculus [5] it was “Not Active”; with Mus musculus [6], 30 mg/kg; in the data set filed under Rattus norvegicus [8], “Non-toxic”; in the data set with Mus musculus [9] it was 30 mg/kg.
